Results taken from ChEMBL document CHEMBL1153887, “Cyclocondensation reaction of heterocyclic carbonyl compounds. Part XIII: synthesis and cytotoxic activity of some 3,7-diaryl-5-(3,4,5-trimethoxyphenyl)pyrazolo[4,3-e][1,2,4]triazines” (Eur J Med Chem, 2009).

Each compound was assayed on CCRF-CEM (assay: Cytotoxicity against human CEM cells after 72 hrs by MTT assay). Conditions: not given.
Assay type: cell-based

Compound | IC50
COc1cc(/C(=N\Nc2ccccc2)c2nc(-c3ccc(Cl)cc3)n[nH]c2=O)cc(OC)c1OC | 10.8 µM
COc1cc(Cc2nc(-c3ccccc3)n[nH]c2=O)cc(OC)c1OC | 2.71 µM
COc1ccc(N/N=C(\c2cc(OC)c(OC)c(OC)c2)c2nc(-c3ccccc3)n[nH]c2=O)cc1 | 4.16 µM
COc1cc(-c2nn(-c3ccccc3)c3nnc(-c4ccc(Cl)cc4)nc23)cc(OC)c1OC | 11.6 µM
COc1cccc(-n2nc(-c3cc(OC)c(OC)c(OC)c3)c3nc(-c4ccc(Cl)cc4)nnc32)c1 | 54.7 µM
COc1cc(/C(=N\Nc2ccc(Cl)cc2)c2nc(-c3ccccc3)n[nH]c2=O)cc(OC)c1OC | 25.1 µM
COc1ccc(-c2n[nH]c(=O)c(/C(=N/Nc3ccccc3)c3cc(OC)c(OC)c(OC)c3)n2)cc1 | 9.81 µM
COc1ccc(-c2n[nH]c(=O)c(/C(=N/Nc3cccc(OC)c3)c3cc(OC)c(OC)c(OC)c3)n2)cc1 | 68.7 µM
COc1cc(-c2nn(-c3ccc(Cl)cc3)c3nnc(-c4ccc(Cl)cc4)nc23)cc(OC)c1OC | 68.9 µM
COc1cc(-c2nn(-c3ccc(Cl)cc3)c3nnc(-c4ccccc4)nc23)cc(OC)c1OC | 150 µM

These compounds were tested on CCRF-CEM (assay: Cytotoxicity against human daunorubicin-resistant CEM cells after 72 hrs by MTT assay). Conditions: not given.
Assay type: cell-based
How it was run: (§1)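 Cells seeded at 2500–30,000 cells/well and left 24 h at 37 °C, 5% CO₂, then fourfold dilution series in duplicate for 72 h. MTT for 4 h, formazan dissolved in 10% SDS (pH 5.5), OD read at 540 nm against controls. Mean of three independent experiments.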

Compound | IC50
COc1cc(/C(=N\Nc2ccccc2)c2nc(-c3ccc(Cl)cc3)n[nH]c2=O)cc(OC)c1OC | 37.7 µM
COc1cc(Cc2nc(-c3ccccc3)n[nH]c2=O)cc(OC)c1OC | 3.21 µM
COc1ccc(N/N=C(\c2cc(OC)c(OC)c(OC)c2)c2nc(-c3ccccc3)n[nH]c2=O)cc1 | 9.46 µM
COc1cc(-c2nn(-c3ccccc3)c3nnc(-c4ccc(Cl)cc4)nc23)cc(OC)c1OC | 113 µM
COc1cccc(-n2nc(-c3cc(OC)c(OC)c(OC)c3)c3nc(-c4ccc(Cl)cc4)nnc32)c1 | 108 µM
COc1cc(/C(=N\Nc2ccc(Cl)cc2)c2nc(-c3ccccc3)n[nH]c2=O)cc(OC)c1OC | 46.8 µM
COc1ccc(-c2n[nH]c(=O)c(/C(=N/Nc3ccccc3)c3cc(OC)c(OC)c(OC)c3)n2)cc1 | 39.8 µM
COc1ccc(-c2n[nH]c(=O)c(/C(=N/Nc3cccc(OC)c3)c3cc(OC)c(OC)c(OC)c3)n2)cc1 | 132 µM
COc1cc(-c2nn(-c3ccc(Cl)cc3)c3nnc(-c4ccc(Cl)cc4)nc23)cc(OC)c1OC | 126 µM
COc1cc(-c2nn(-c3ccc(Cl)cc3)c3nnc(-c4ccccc4)nc23)cc(OC)c1OC | 156 µM

Each compound was assayed on K562 (assay: Cytotoxicity against human K562 cells after 72 hrs by MTT assay). Conditions: K562, 72 h.
Assay type: functional, cell-based

Compound | IC50
COc1cc(/C(=N\Nc2ccccc2)c2nc(-c3ccc(Cl)cc3)n[nH]c2=O)cc(OC)c1OC | 17.5 µM
COc1cc(Cc2nc(-c3ccccc3)n[nH]c2=O)cc(OC)c1OC | 1.17 µM
COc1ccc(N/N=C(\c2cc(OC)c(OC)c(OC)c2)c2nc(-c3ccccc3)n[nH]c2=O)cc1 | 6.27 µM
COc1cc(-c2nn(-c3ccccc3)c3nnc(-c4ccc(Cl)cc4)nc23)cc(OC)c1OC | 220 µM
COc1cccc(-n2nc(-c3cc(OC)c(OC)c(OC)c3)c3nc(-c4ccc(Cl)cc4)nnc32)c1 | 192 µM
COc1cc(/C(=N\Nc2ccc(Cl)cc2)c2nc(-c3ccccc3)n[nH]c2=O)cc(OC)c1OC | 12 µM
COc1ccc(-c2n[nH]c(=O)c(/C(=N/Nc3ccccc3)c3cc(OC)c(OC)c(OC)c3)n2)cc1 | 18.4 µM
COc1ccc(-c2n[nH]c(=O)c(/C(=N/Nc3cccc(OC)c3)c3cc(OC)c(OC)c(OC)c3)n2)cc1 | 162 µM
COc1cc(-c2nn(-c3ccc(Cl)cc3)c3nnc(-c4ccc(Cl)cc4)nc23)cc(OC)c1OC | 190 µM
COc1cc(-c2nn(-c3ccc(Cl)cc3)c3nnc(-c4ccccc4)nc23)cc(OC)c1OC | 250 µM

What follows are compounds tested on K562 (assay: Cytotoxicity against human paclitaxel-resistant K562 cells after 72 hrs by MTT assay). Conditions: K562, 72 h.
Assay type: functional, cell-based
How it was run: as §1

Compound | IC50
COc1cc(/C(=N\Nc2ccccc2)c2nc(-c3ccc(Cl)cc3)n[nH]c2=O)cc(OC)c1OC | 33.1 µM
COc1cc(Cc2nc(-c3ccccc3)n[nH]c2=O)cc(OC)c1OC | 3.88 µM
COc1ccc(N/N=C(\c2cc(OC)c(OC)c(OC)c2)c2nc(-c3ccccc3)n[nH]c2=O)cc1 | 11 µM
COc1cc(-c2nn(-c3ccccc3)c3nnc(-c4ccc(Cl)cc4)nc23)cc(OC)c1OC | 225 µM
COc1cccc(-n2nc(-c3cc(OC)c(OC)c(OC)c3)c3nc(-c4ccc(Cl)cc4)nnc32)c1 | 219 µM
COc1cc(/C(=N\Nc2ccc(Cl)cc2)c2nc(-c3ccccc3)n[nH]c2=O)cc(OC)c1OC | 38.4 µM
COc1ccc(-c2n[nH]c(=O)c(/C(=N/Nc3ccccc3)c3cc(OC)c(OC)c(OC)c3)n2)cc1 | 31.8 µM
COc1ccc(-c2n[nH]c(=O)c(/C(=N/Nc3cccc(OC)c3)c3cc(OC)c(OC)c(OC)c3)n2)cc1 | 250 µM
COc1cc(-c2nn(-c3ccc(Cl)cc3)c3nnc(-c4ccc(Cl)cc4)nc23)cc(OC)c1OC | 222 µM
COc1cc(-c2nn(-c3ccc(Cl)cc3)c3nnc(-c4ccccc4)nc23)cc(OC)c1OC | 173 µM

The compounds below were run on A549 (assay: Cytotoxicity against human A549 cells after 72 hrs by MTT assay). Conditions: A549, 72 h.
Assay type: functional, cell-based

Compound | IC50
COc1cc(/C(=N\Nc2ccccc2)c2nc(-c3ccc(Cl)cc3)n[nH]c2=O)cc(OC)c1OC | 22.1 µM
COc1cc(Cc2nc(-c3ccccc3)n[nH]c2=O)cc(OC)c1OC | 3.46 µM
COc1ccc(N/N=C(\c2cc(OC)c(OC)c(OC)c2)c2nc(-c3ccccc3)n[nH]c2=O)cc1 | 3.06 µM
COc1cc(-c2nn(-c3ccccc3)c3nnc(-c4ccc(Cl)cc4)nc23)cc(OC)c1OC | 130 µM
COc1cccc(-n2nc(-c3cc(OC)c(OC)c(OC)c3)c3nc(-c4ccc(Cl)cc4)nnc32)c1 | 2.86 µM
COc1cc(/C(=N\Nc2ccc(Cl)cc2)c2nc(-c3ccccc3)n[nH]c2=O)cc(OC)c1OC | 8.55 µM
COc1ccc(-c2n[nH]c(=O)c(/C(=N/Nc3ccccc3)c3cc(OC)c(OC)c(OC)c3)n2)cc1 | 23.7 µM
COc1ccc(-c2n[nH]c(=O)c(/C(=N/Nc3cccc(OC)c3)c3cc(OC)c(OC)c(OC)c3)n2)cc1 | 250 µM
COc1cc(-c2nn(-c3ccc(Cl)cc3)c3nnc(-c4ccc(Cl)cc4)nc23)cc(OC)c1OC | 155 µM
COc1cc(-c2nn(-c3ccc(Cl)cc3)c3nnc(-c4ccccc4)nc23)cc(OC)c1OC | 57.3 µM
